Data as given in ChEMBL document CHEMBL3616400, “Design, Synthesis, and Evaluation of Triazole Derivatives That Induce Nrf2 Dependent Gene Products and Inhibit the Keap1-Nrf2 Protein-Protein Interaction” (J Med Chem, 2015).
The source made the active and inactive calls. The calls are words filed in the database; no cut-off is given here.

What was measured:
[1] = Therapeutic index, ratio of GI50 for mouse Hepa1c1c7 cells to CD for activation of Nrf2 in mouse Hepa1c1c7 cells assessed as concentration required to 2 fold induction of NQO1 production; type: cell-based; settings: read-out: TI
[2] = target: T1, Keap1/Nrf2 (Homo sapiens) (UniProt Q16236+Q14145); assay: Inhibition of mCherry labeled Keap1 interaction to ETGE motif from Nrf2 in human HEK293 cells at 10 uM by FRET based assay; type: cell-based
Summary of the method: (§1)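 HEK293 cells were co-transfected with EGFP-Nrf2 and Keap1-mCherry. Each cell was imaged by FLIM twice: once basal and once 1 h after 10 µM compound. EGFP lifetime and FRET efficiency were calculated in the cytoplasm. High- and low-FRET-efficiency populations were scored to distinguish DLG-dependent binding from ETGE-dependent binding.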

[3] = target: T2, Nuclear factor erythroid 2-related factor 2 (Mus musculus) (UniProt Q60795); assay: Activation of Nrf2 in mouse Hepa1c1c7 cells assessed as increase of HO-1 expression at 10 uM after 6 hrs by Western blot analysis; type: cell-based
T2 sequence (whole entry): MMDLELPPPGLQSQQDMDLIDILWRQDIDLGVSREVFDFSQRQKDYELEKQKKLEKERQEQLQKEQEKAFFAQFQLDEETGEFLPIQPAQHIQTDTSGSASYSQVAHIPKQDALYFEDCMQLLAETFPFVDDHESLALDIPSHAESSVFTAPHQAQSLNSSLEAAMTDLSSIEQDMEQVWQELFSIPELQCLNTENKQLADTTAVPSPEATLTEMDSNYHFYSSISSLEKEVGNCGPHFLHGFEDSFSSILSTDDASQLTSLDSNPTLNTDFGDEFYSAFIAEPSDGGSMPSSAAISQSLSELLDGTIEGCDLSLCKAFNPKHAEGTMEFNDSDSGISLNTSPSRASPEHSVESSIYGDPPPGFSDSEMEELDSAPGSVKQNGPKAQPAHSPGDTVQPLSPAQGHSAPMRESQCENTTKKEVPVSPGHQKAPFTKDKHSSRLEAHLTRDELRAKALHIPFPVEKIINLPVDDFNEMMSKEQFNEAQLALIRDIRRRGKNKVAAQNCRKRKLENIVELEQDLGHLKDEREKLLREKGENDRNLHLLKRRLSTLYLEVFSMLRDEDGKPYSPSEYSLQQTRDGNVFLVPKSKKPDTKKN
Summary of the method: (§2)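 Hepa1c1c7 cells incubated with test compounds at 10 µM for various exposure times, up to 24 h. Nrf2, HO-1 and NQO1 protein levels assessed by Western blot.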

[4] = target: T2, Nuclear factor erythroid 2-related factor 2 (Mus musculus); assay: Activation of Nrf2 in mouse Hepa1c1c7 cells assessed as concentration required to 2 fold induction of NQO1 production after 24 hrs by MTT colorimetric assay; type: cell-based
Summary of the method: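 Hepa1c1c7 mouse hepatoma cells exposed to a concentration range for 24 h. NQO1 enzymatic activity measured by colorimetric induction assay. Value reported as CD, the concentration giving a two-fold increase in NQO1 activity.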

[5] = target: T1, Keap1/Nrf2 (Homo sapiens); assay: Inhibition of mCherry labeled Keap1 interaction to DLG motif from Nrf2 in human HEK293 cells at 10 uM by FRET based assay; type: cell-based; summary of the method: as §1
[6] = organism: Mus musculus; assay: Increase of Nrf2 protein level in mouse Hepa1c1c7 cells at 10 uM after 24 hrs by Western blot analysis; type: functional, cell-based; summary of the method: as §2
[7] = organism: Mus musculus; assay: Increase of Nrf2 protein level in mouse Hepa1c1c7 cells at 10 uM by Western blot analysis; type: functional, cell-based; settings: TDE = time-dependent effect; summary of the method: as §2
[8] = target: T2, Nuclear factor erythroid 2-related factor 2 (Mus musculus); assay: Activation of Nrf2 in mouse Hepa1c1c7 cells assessed as increase of NQO1 expression at 10 uM measured before 24 hrs by Western blot analysis; type: cell-based; summary of the method: as §2
[9] = target: T1, Keap1/Nrf2 (Homo sapiens); assay: Inhibition of kelch domain of Keap1 (unknown origin) interaction to high affinity ETGE motif from Nrf2 unknown origin) at 100 uM by fluorescence polarization assay; type: protein assay
Summary of the method: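 Fluorescence polarization competition. Keap1 Kelch domain with fluorescein-labelled ETGE peptide FITC-β-DEETGEF-OH (β = β-alanine). Displacement measured with a fixed 100 µM inhibitor; percent inhibition reported.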

[10] = target: T3, Keap1/Nrf2 (Homo sapiens, UniProt Q14145); assay: Inhibition of kelch domain of Keap1 (unknown origin) interaction to high affinity ETGE motif from Nrf2 by fluorescence polarization assay; type: protein assay
Summary of the method: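 Competitive fluorescence polarization, dose-response format. Keap1 Kelch domain with fluorescein-labelled Nrf2 ETGE peptide FITC-β-DEETGEF-OH. EC50 derived from dose-response curves.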

[11] = target: T2, Nuclear factor erythroid 2-related factor 2 (Mus musculus); assay: Activation of Nrf2 in mouse Hepa1c1c7 cells assessed as induction of NQO1 production at 10 uM after 24 hrs by MTT colorimetric assay relative to control; type: cell-based
Summary of the method: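 Hepa1c1c7 mouse hepatoma cells treated at a fixed 10 µM for 24 h. NQO1 enzyme activity read by colorimetric induction assay and expressed as fold induction over control.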

[12] = target: T3, Keap1/Nrf2; assay: Inhibition of Keap1 (unknown origin) interaction to Nrf2; type: protein assay
[13] = target: Kelch-like ECH-associated protein 1 (Homo sapiens) (UniProt Q14145); assay: Binding affinity to kelch domain of Keap1 (unknown origin) using high affinity ETGE motif from Nrf2 unknown origin) at 200 uM by fluorescence polarization assay
[14] = target: T1, Keap1/Nrf2 (Homo sapiens); assay: Inhibition of kelch domain of Keap1 (unknown origin) interaction to high affinity ETGE motif from Nrf2 unknown origin) in presence of 0 to 1 % v/v Triton X100 by fluorescence polarization assay; type: protein assay
[15] = organism: Mus musculus; assay: Increase of Nrf2 protein level in mouse Hepa1c1c7 cells at 10 uM after 3 to 6 hrs by Western blot analysis; type: functional, cell-based; summary of the method: as §2
[16] = Cytotoxicity against mouse Hepa1c1c7 cells assessed as cell viability at 200 uM after 24 to 48 hrs by SRB assay; type: cell-based; settings: read-out: Activity
Summary of the method: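 Hepa1c1c7 cells exposed to compounds at up to 200 µM for 24 and 48 h. Viability determined by sulforhodamine B assay.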

T1 sequence (Q14145 whole entry, looked up): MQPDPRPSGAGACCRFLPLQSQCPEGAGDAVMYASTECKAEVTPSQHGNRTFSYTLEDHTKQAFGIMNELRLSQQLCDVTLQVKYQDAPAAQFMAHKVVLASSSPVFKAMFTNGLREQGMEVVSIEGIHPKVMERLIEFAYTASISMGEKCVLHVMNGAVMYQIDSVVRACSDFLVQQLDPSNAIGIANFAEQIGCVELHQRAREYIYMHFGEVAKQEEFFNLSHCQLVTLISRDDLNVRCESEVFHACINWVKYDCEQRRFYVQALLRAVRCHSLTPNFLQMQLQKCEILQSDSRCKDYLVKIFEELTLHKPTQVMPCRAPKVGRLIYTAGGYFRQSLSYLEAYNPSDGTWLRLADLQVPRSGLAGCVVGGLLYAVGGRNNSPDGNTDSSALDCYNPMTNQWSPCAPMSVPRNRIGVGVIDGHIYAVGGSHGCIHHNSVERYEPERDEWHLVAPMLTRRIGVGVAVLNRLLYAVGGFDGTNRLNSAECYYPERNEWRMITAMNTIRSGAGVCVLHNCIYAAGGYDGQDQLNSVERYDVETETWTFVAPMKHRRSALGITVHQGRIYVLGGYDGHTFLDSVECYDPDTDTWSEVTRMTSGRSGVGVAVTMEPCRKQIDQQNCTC
T1 sequence (Q16236 whole entry, looked up): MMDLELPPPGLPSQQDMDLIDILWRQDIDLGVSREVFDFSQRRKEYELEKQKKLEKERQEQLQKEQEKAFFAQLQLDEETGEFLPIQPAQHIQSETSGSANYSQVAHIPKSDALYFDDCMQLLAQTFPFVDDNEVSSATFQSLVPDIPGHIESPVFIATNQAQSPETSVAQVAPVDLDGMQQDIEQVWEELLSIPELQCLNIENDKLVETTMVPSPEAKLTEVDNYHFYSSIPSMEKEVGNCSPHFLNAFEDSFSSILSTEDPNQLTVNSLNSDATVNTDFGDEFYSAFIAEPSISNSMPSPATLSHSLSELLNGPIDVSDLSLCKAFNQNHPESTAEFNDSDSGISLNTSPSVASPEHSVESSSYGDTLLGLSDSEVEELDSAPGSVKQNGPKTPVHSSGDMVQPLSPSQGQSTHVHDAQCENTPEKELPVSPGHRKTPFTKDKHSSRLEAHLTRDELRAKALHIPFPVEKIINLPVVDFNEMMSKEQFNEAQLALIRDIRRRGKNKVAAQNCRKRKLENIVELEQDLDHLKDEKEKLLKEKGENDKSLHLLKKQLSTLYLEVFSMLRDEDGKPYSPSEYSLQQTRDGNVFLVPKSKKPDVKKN
T3 sequence (Q16236 whole entry, the tested form may be a part): as the sequence (Q16236 whole entry, looked up) above
T3 sequence (Q14145 whole entry, the tested form may be a part): as the sequence (Q14145 whole entry, looked up) above
Kelch-like ECH-associated protein 1 (Homo sapiens), sequence (Q14145 whole entry, the tested form may be a part): as the sequence (Q14145 whole entry, looked up) above

In the case of `C[S+]([O-])CCCCN=C=S` (configuration not stated) [SULFORAPHANE], the selectivity ratio [1] is reported as 250, the inhibition [2] is reported as “inactive” and the Activity [3] is reported as “Active”. For the same compound, the CD [4] was 0.3 µM, the inhibition [5] was “Active” and the Activity [6] was “Active”. For the same compound, the Activity [7] was “tde” and the Activity [8] was “inactive”.
In the case of `Cc1cccc(-n2cc(-c3cccc([N+](=O)[O-])c3)nn2)c1`, the inhibition [9] is reported as 68.9%, the Activity [3] is reported as “Active” and the CD [4] is reported as 1.3 µM. The EC50 [10] was 10 µM, the Activity [6] was “Active” and the Activity [7] was “tde”. The fold change (FC) [11] was 2.2 and the Activity [8] was “inactive”.
Ac-WRQDIDL-OH showed an EC50 [12] of 17.1 µM.
For `O=[N+]([O-])c1cccc(-c2cn(-c3cccc(I)c3)nn2)c1`, the selectivity ratio [1] was > 1000, the inhibition [2] was “inactive” and the inhibition [9] was 67.2%. For the same compound, the Activity [13] was “Active”, the Activity [3] was “Active” and the CD [4] was 0.6 µM. The inhibition [5] was “Active”, the inhibition [14] was “Active” and the Activity [15] was “Active”. For the same compound, the EC50 [10] was 7.1 µM, the Activity [6] was “Active” and the Activity [7] was “tde”. The viability at 200 µM [16] was 100%, the fold change (FC) [11] was 4 and the Activity [8] was “inactive”.
